Legend:
Assay type in all cases: functional
Coptotermes formosanus [1] = test: Termiticidal activity against Coptotermes formosanus placed on 0.5 % wt/wt compound treated filter paper assessed as termite mortality measured 11 days post compound exposure
Summary of the method: (§1)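 Treated filter paper disks moistened with 100 µL water; 20 C. formosanus workers (third instar or greater) plus 1 soldier per dish from field colonies kept on spruce, ca. 100% RH, 26.6 °C. Daily mortality scored for 3 weeks; cumulative percent mortality from four replicates, each a different colony; water-only controls; ANOVA, protected Fisher LSD (P < 0.05) after arcsine square-root transform.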

Coptotermes formosanus [2] = test: Termiticidal activity against Coptotermes formosanus placed on 0.5 % wt/wt compound treated filter paper assessed as termite mortality measured 13 days post compound exposure; summary of the method: as §1
Coptotermes formosanus [3] = test: Termiticidal activity against Coptotermes formosanus placed on 0.05 % wt/wt compound treated filter paper assessed as termite mortality measured 11 days post compound exposure; summary of the method: as §1
Coptotermes formosanus [4] = test: Termiticidal activity against Coptotermes formosanus placed on 0.1 % wt/wt compound treated filter paper assessed as termite mortality measured 9 days post compound exposure; summary of the method: as §1
Coptotermes formosanus [5] = test: Termiticidal activity against Coptotermes formosanus placed on 0.001 % wt/wt compound treated filter paper assessed as termite mortality measured 6 days post compound exposure; summary of the method: as §1
Coptotermes formosanus [6] = test: Termiticidal activity against Coptotermes formosanus placed on 0.1 % wt/wt compound treated filter paper assessed as termite mortality measured 6 days post compound exposure; summary of the method: as §1
Coptotermes formosanus [7] = test: Antifeedant activity against Coptotermes formosanus placed on 0.001 % wt/wt compound treated filter paper assessed as filter paper consumption measured 21 days post compound exposure (reference value: 23.6 +/- 13.6 mg)
Coptotermes formosanus [8] = test: Termiticidal activity against Coptotermes formosanus placed on 0.01 % wt/wt compound treated filter paper assessed as termite mortality measured 21 days post compound exposure; summary of the method: as §1
Coptotermes formosanus [9] = test: Termiticidal activity against Coptotermes formosanus placed on 0.05 % wt/wt compound treated filter paper assessed as termite mortality measured 13 days post compound exposure; summary of the method: as §1
Coptotermes formosanus [10] = test: Termiticidal activity against Coptotermes formosanus placed on 0.05 % wt/wt compound treated filter paper assessed as termite mortality measured 6 days post compound exposure; summary of the method: as §1
Coptotermes formosanus [11] = test: Termiticidal activity against Coptotermes formosanus placed on 0.01 % wt/wt compound treated filter paper assessed as termite mortality measured 11 days post compound exposure; summary of the method: as §1
Coptotermes formosanus [12] = test: Antifeedant activity against Coptotermes formosanus placed on 0.01 % wt/wt compound treated filter paper assessed as filter paper consumption measured 21 days post compound exposure (reference value: 23.6 +/- 13.6 mg)
Coptotermes formosanus [13] = test: Termiticidal activity against Coptotermes formosanus placed on 0.01 % wt/wt compound treated filter paper assessed as termite mortality measured 13 days post compound exposure; summary of the method: as §1
Coptotermes formosanus [14] = test: Termiticidal activity against Coptotermes formosanus placed on 0.5 % wt/wt compound treated filter paper assessed as termite mortality measured 17 days post compound exposure; summary of the method: as §1
Coptotermes formosanus [15] = test: Antifeedant activity against Coptotermes formosanus placed on 0.1 % wt/wt compound treated filter paper assessed as filter paper consumption measured 21 days post compound exposure (reference value: 23.6 +/- 13.6 mg)
Coptotermes formosanus [16] = test: Termiticidal activity against Coptotermes formosanus placed on 0.1 % wt/wt compound treated filter paper assessed as termite mortality measured 21 days post compound exposure; summary of the method: as §1
Coptotermes formosanus [17] = test: Termiticidal activity against Coptotermes formosanus placed on 0.05 % wt/wt compound treated filter paper assessed as termite mortality measured 21 days post compound exposure; summary of the method: as §1
Coptotermes formosanus [18] = test: Termiticidal activity against Coptotermes formosanus placed on 0.05 % wt/wt compound treated filter paper assessed as termite mortality measured 9 days post compound exposure; summary of the method: as §1
Coptotermes formosanus [19] = test: Termiticidal activity against Coptotermes formosanus placed on 0.001 % wt/wt compound treated filter paper assessed as termite mortality measured 11 days post compound exposure; summary of the method: as §1
Coptotermes formosanus [20] = test: Termiticidal activity against Coptotermes formosanus placed on 0.01 % wt/wt compound treated filter paper assessed as termite mortality measured 6 days post compound exposure; summary of the method: as §1
Coptotermes formosanus [21] = test: Termiticidal activity against Coptotermes formosanus placed on 0.001 % wt/wt compound treated filter paper assessed as termite mortality measured 17 days post compound exposure; summary of the method: as §1
Coptotermes formosanus [22] = test: Termiticidal activity against Coptotermes formosanus placed on 0.1 % wt/wt compound treated filter paper assessed as termite mortality measured 13 days post compound exposure; summary of the method: as §1
Coptotermes formosanus [23] = test: Termiticidal activity against Coptotermes formosanus placed on 0.05 % wt/wt compound treated filter paper assessed as termite mortality measured 17 days post compound exposure; summary of the method: as §1
Coptotermes formosanus [24] = test: Termiticidal activity against Coptotermes formosanus placed on 0.5 % wt/wt compound treated filter paper assessed as termite mortality measured 6 days post compound exposure; summary of the method: as §1
Coptotermes formosanus [25] = test: Termiticidal activity against Coptotermes formosanus placed on 0.1 % wt/wt compound treated filter paper assessed as termite mortality measured 17 days post compound exposure; summary of the method: as §1
Coptotermes formosanus [26] = test: Termiticidal activity against Coptotermes formosanus placed on 0.01 % wt/wt compound treated filter paper assessed as termite mortality measured 9 days post compound exposure; summary of the method: as §1
Coptotermes formosanus [27] = test: Termiticidal activity against Coptotermes formosanus placed on 0.01 % wt/wt compound treated filter paper assessed as termite mortality measured 17 days post compound exposure; summary of the method: as §1
Coptotermes formosanus [28] = test: Termiticidal activity against Coptotermes formosanus placed on 0.5 % wt/wt compound treated filter paper assessed as termite mortality measured 9 days post compound exposure; summary of the method: as §1
Coptotermes formosanus [29] = test: Termiticidal activity against Coptotermes formosanus placed on 0.5 % wt/wt compound treated filter paper assessed as termite mortality measured 21 days post compound exposure; summary of the method: as §1
Coptotermes formosanus [30] = test: Antifeedant activity against Coptotermes formosanus placed on 0.05 % wt/wt compound treated filter paper assessed as filter paper consumption measured 21 days post compound exposure (reference value: 23.6 +/- 13.6 mg)
Coptotermes formosanus [31] = test: Termiticidal activity against Coptotermes formosanus placed on 0.001 % wt/wt compound treated filter paper assessed as termite mortality measured 21 days post compound exposure; summary of the method: as §1
Coptotermes formosanus [32] = test: Termiticidal activity against Coptotermes formosanus placed on 0.5 % wt/wt compound treated filter paper assessed as termite mortality measured 3 days post compound exposure; summary of the method: as §1
Coptotermes formosanus [33] = test: Termiticidal activity against Coptotermes formosanus placed on 0.001 % wt/wt compound treated filter paper assessed as termite mortality measured 13 days post compound exposure; summary of the method: as §1
Coptotermes formosanus [34] = test: Termiticidal activity against Coptotermes formosanus placed on 0.1 % wt/wt compound treated filter paper assessed as termite mortality measured 11 days post compound exposure; summary of the method: as §1
Coptotermes formosanus [35] = test: Antifeedant activity against Coptotermes formosanus placed on 0.5 % wt/wt compound treated filter paper assessed as filter paper consumption measured 21 days post compound exposure (reference value: 23.6 +/- 13.6 mg)
Coptotermes formosanus [36] = test: Termiticidal activity against Coptotermes formosanus placed on 0.001 % wt/wt compound treated filter paper assessed as termite mortality measured 9 days post compound exposure; summary of the method: as §1

Which mortality (Coptotermes formosanus [1]) does the source give for `CC1=C(C)C(=O)C(Cl)=C(Cl)C1=O` here?
Its mortality is 100%.

What about the mortality (Coptotermes formosanus [2]) of the same compound?
The mortality was 100%.

What about the mortality (Coptotermes formosanus [3]) of the same compound?
Its mortality is 3.4%.

And the mortality (Coptotermes formosanus [4])?
The mortality was 26.3%.

What about the mortality (Coptotermes formosanus [5]) of the same compound?
Its mortality is 1.3%.

And the mortality (Coptotermes formosanus [6])?
Its mortality is 1.3%.

And the Activity (Coptotermes formosanus [7])?
Its Activity is 17.5 mg.

What about the mortality (Coptotermes formosanus [8]) of the same compound?
The mortality was 10%.

And the mortality (Coptotermes formosanus [9])?
The mortality was 5%.

What about the mortality (Coptotermes formosanus [10]) of the same compound?
Its mortality is 0%.

What about the mortality (Coptotermes formosanus [11]) of the same compound?
Its mortality is 3.8%.

What about the Activity (Coptotermes formosanus [12]) of the same compound?
Its Activity is 25 mg.

What about the mortality (Coptotermes formosanus [13]) of the same compound?
The mortality was 7.5%.

And the mortality (Coptotermes formosanus [14])?
Its mortality is 100%.

What about the Activity (Coptotermes formosanus [15]) of the same compound?
Its Activity is 13.1 mg.

And the mortality (Coptotermes formosanus [16])?
Its mortality is 68.8%.

What about the mortality (Coptotermes formosanus [17]) of the same compound?
Its mortality is 5%.

What about the mortality (Coptotermes formosanus [18]) of the same compound?
Its mortality is 1.3%.

What about the mortality (Coptotermes formosanus [19]) of the same compound?
The mortality was 6.8%.

What about the mortality (Coptotermes formosanus [20]) of the same compound?
The mortality was 3.8%.

What about the mortality (Coptotermes formosanus [21]) of the same compound?
The mortality was 26.3%.

What about the mortality (Coptotermes formosanus [22]) of the same compound?
The mortality was 41.3%.

What about the mortality (Coptotermes formosanus [23]) of the same compound?
The mortality was 5%.

What about the mortality (Coptotermes formosanus [24]) of the same compound?
The mortality was 100%.

What about the mortality (Coptotermes formosanus [25]) of the same compound?
Its mortality is 60%.

What about the mortality (Coptotermes formosanus [26]) of the same compound?
Its mortality is 3.8%.

And the mortality (Coptotermes formosanus [27])?
Its mortality is 10%.

What about the mortality (Coptotermes formosanus [28]) of the same compound?
Its mortality is 100%.

And the mortality (Coptotermes formosanus [29])?
Its mortality is 100%.

And the Activity (Coptotermes formosanus [30])?
Its Activity is 18.3 mg.

And the mortality (Coptotermes formosanus [31])?
The mortality was 27.5%.

And the mortality (Coptotermes formosanus [32])?
Its mortality is 100%.

What about the mortality (Coptotermes formosanus [33]) of the same compound?
Its mortality is 26.3%.

And the mortality (Coptotermes formosanus [34])?
The mortality was 30.4%.

What about the Activity (Coptotermes formosanus [35]) of the same compound?
The Activity was 3.2 mg.

What about the mortality (Coptotermes formosanus [36]) of the same compound?
Its mortality is 2.5%.

— ChEMBL document CHEMBL3045504, “Activity of 1,4-benzoquinones against formosan subterranean termites (Coptotermes formosanus)” (2008)
